Reference: ChEMBL document CHEMBL4007409, “Design and Synthesis of Novel and Selective Phosphodiesterase 2 (PDE2a) Inhibitors for the Treatment of Memory Disorders” (J Med Chem, 2017)
Values after ≈ are worked out from the molar mass of the structure shown.

Experiments:
[1] = Intrinsic clearance in rat liver microsomes at 1 uM measured up to 30 mins in presence of NADPH by HPLC analysis; format: ADME, microsome; conditions: read-out: CLH
Outline: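 Compound at 1 µM final was incubated with human or rat liver microsomes (0.5 mg protein/mL) in Tris buffer at 37 °C, started with NADPH (2 mM). Samples were quenched in cold ACN with indomethacin internal standard at 0, 5, 15 and 30 min (RLM) or 0, 15, 30 and 60 min (HLM) and analysed by HPLC. CLint = first-order degradation rate constant / microsomal protein concentration.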

[2] = Solubility of the compound; format: physicochemical
[3] = Tmax in Sprague-Dawley rat plasma at 1 mg/kg, po administered as single dose by LC-MS/MS analysis; format: ADME, organism-based
Outline: (§1)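 Non-fasted male SD rats (200-250 g, n=3) received a single oral 1 mg/kg dose in NMP:PEG400:water (5:35:65). Femoral-vein blood was sampled pre-dose and at 0.25–24 h. Plasma was extracted with acetonitrile plus internal standard and analysed by LC-MS/MS over a 0.5–2000 ng/mL calibration range.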

[4] = Oral bioavailability in Sprague-Dawley rat plasma at 1 mg/kg administered as single dose by LC-MS/MS analysis; format: ADME, organism-based; outline: as §1
[5] = Cmax in Sprague-Dawley rat plasma at 1 mg/kg, po administered as single dose by LC-MS/MS analysis; format: ADME, organism-based; set-up: dose 1 mg/kg, route oral; outline: as §1
[6] = Volume of distribution at steady state in Sprague-Dawley rat plasma at 1 mg/kg, iv administered as single dose by LC-MS/MS analysis; format: ADME, organism-based; conditions: read-out: Vdss
Outline: (§2)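 Male SD rats (200-250 g), not fasted, n=3, given a single 1 mg/kg IV dose in NMP:PEG400:water (5:35:65) via jugular/femoral vein catheters. Blood was taken from pre-dose to 24 h (0.033–24 h). Plasma was protein-precipitated with acetonitrile containing internal standard and quantified by LC-MS/MS against 0.5–2000 ng/mL standards.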

[7] = Clearance in Sprague-Dawley rat plasma at 1 mg/kg, iv administered as single dose by LC-MS/MS analysis; format: ADME, organism-based; outline: as §2
Rattus norvegicus = experiment: Clearance in Sprague-Dawley rat plasma at 1 mg/kg, iv administered as single dose by LC-MS/MS analysis relative to hepatic blood flow; format: ADME, organism-based; conditions: in vivo
[8] = AUC (infinity) in Sprague-Dawley rat plasma at 1 mg/kg, po administered as single dose by LC-MS/MS analysis; format: ADME, organism-based; set-up: dose 1 mg/kg, time infinity, route oral; outline: as §1
Brain = experiment: Drug uptake in Sprague-Dawley rat brain at 1 mg/kg, po administered as single dose by LC-MS/MS analysis; format: ADME, organism-based; conditions: in vivo, read-out: Drug uptake
Outline: (§3)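 Male SD rats got a single 1 mg/kg oral dose in NMP:PEG400:water (5:35:65). Total brain, CSF and plasma levels were then measured.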

[9] = AUC (0 to infinity) in Sprague-Dawley rat plasma at 1 mg/kg, iv administered as single dose by LC-MS/MS analysis; format: ADME, organism-based; set-up: dose 1 mg/kg, time infinity, route intravenous; outline: as §2
Cerebrospinal fluid = experiment: Drug uptake in Sprague-Dawley rat cerebrospinal fluid at 1 mg/kg, po administered as single dose by LC-MS/MS analysis; format: ADME, organism-based; conditions: in vivo, read-out: Drug uptake; outline: as §3
Plasma = experiment: Drug uptake in Sprague-Dawley rat plasma at 1 mg/kg, po administered as single dose by LC-MS/MS analysis; format: ADME, organism-based; conditions: read-out: Cp, in vivo; outline: as §3
[10] = Elimination half life in Sprague-Dawley rat plasma at 1 mg/kg, iv administered as single dose by LC-MS/MS analysis; format: ADME, organism-based; conditions: read-out: beta t1/2 (converted); outline: as §2

Row | Structure (SMILES) | microsomal CLint at 1 µM [1] [µL/min/mg] | solubility [2] [µg/mL] | also measured
1 | Cc1cc([C@@H]2CN(C(=O)c3cc(C)c(F)c(F)c3)CC(F)(F)C2)n2ncnc2n1 | 52.2 |  | 
2 | Cc1cc(N2CCCC(C(=O)Nc3ccc4ccccc4c3)C2)n2ncnc2n1 (centres undefined) | 53.4 | 13 (≈ 33.6 µM) | 
3 | COc1ccc(C(=O)N2CC(c3cc(C)nc4ncnn34)CC(F)(F)C2)cc1C (racemic) | 67.7 |  | 
4 | COc1ccc(C(=O)N2CCCC(c3cc(C)nc4ncnn34)C2)cc1C (centres undefined) | 30.2 | 36 (≈ 98.5 µM) | 
5 | Cc1cc(C2CCCN(C(=O)c3ccc4c(c3)CCC4)C2)n2ncnc2n1 (centres undefined) | 83.9 | 47 (≈ 130 µM) | 
6 | Cc1cc(C2CN(C(=O)c3ccc4ccccc4c3)CC(F)(F)C2)n2ncnc2n1 (racemic) | 78.8 |  | 
7 | Cc1cc(C2CCCN(C(=O)c3ccc(F)c(C)c3)C2)n2ncnc2n1 (centres undefined) | 33.5 | 35 (≈ 99 µM) | 
8 | Cc1cc(N2CCCC(C(=O)Nc3ccc4c(c3)CCC4)C2)n2ncnc2n1 (centres undefined) | 67.9 | 49 (≈ 130 µM) | 
9 | Cc1cc([C@H]2CCCN(C(=O)c3ccc4ccccc4c3)C2)n2ncnc2n1 | 124 | 37 (≈ 99.6 µM) | 
10 | O=C(Nc1ccc2c(c1)CCC2)C1CCCN(c2cc(C(F)(F)F)nc3ncnn23)C1 (centres undefined) | 94.1 | 29 (≈ 67.4 µM) | 
11 | O=C(Nc1ccc2c(c1)CCC2)C1CCCN(c2ccnc3ncnn23)C1 (centres undefined) | 76.2 | 47 (≈ 130 µM) | 
12 | Cc1cc([C@@H]2CCCN(C(=O)c3ccc4ccccc4c3)C2)n2ncnc2n1 | 41.4 | 37 (≈ 99.6 µM) | 

Continued, in another order:

Row | microsomal CLint at 1 µM [1] [µL/min/mg] | solubility [2] [µg/mL] | Structure (SMILES) | also measured
13 | 78.9 | 45 (≈ 112 µM) | COc1cc(Cl)ccc1NC(=O)C1CCCN(c2cc(C)nc3ncnn23)C1 (centres undefined) | 
14 | 162 |  | Cc1cc([C@@H]2CN(C(=O)c3ccc(F)c(C4CC4)c3)CC(F)(F)C2)n2ncnc2n1 | 
15 | 21.7 | 36 (≈ 99.1 µM) | Cc1cc(C2CCCN(C(=O)c3ccc4c(c3)OCC4)C2)n2ncnc2n1 (centres undefined) | 
16 | 6.3 | 47 (≈ 126 µM) | Cc1cc(C2CCCN(C(=O)c3ccc4ncccc4c3)C2)n2ncnc2n1 (centres undefined) | 
17 | 25.7 |  | Cc1cc([C@@H]2CN(C(=O)c3ccc(F)c(Br)c3)CC(F)(F)C2)n2ncnc2n1 | Tmax [3]: 40.2 min; bioavailability [4]: 87%; Cmax [5]: 201 ng/mL; Vd [6]: 0.98 L/kg; clearance [7]: 32.8 mL/min/kg; CL (Rattus norvegicus): 50%; AUC(0-inf) [8]: 442 ng·h/mL; concentration (Brain): 66 nM; AUC(0-inf) [9]: 508 ng·h/mL; concentration (Cerebrospinal fluid): 15 nM; concentration (Plasma): 204 nM; half-life [10]: 60.6 min
18 | 17.3 |  | Cc1cc([C@H]2CN(C(=O)c3ccc(F)c(Br)c3)CC(F)(F)C2)n2ncnc2n1 | 
19 | 85.6 | 37 (≈ 99.6 µM) | Cc1cc(C2CCCN(C(=O)c3ccc4ccccc4c3)C2)n2ncnc2n1 (racemic) | 
